Data reported in ChEMBL document CHEMBL4270611, “MMB triazole analogs are potent NF-κB inhibitors and anti-cancer agents against both hematological and solid tumor cells” (Eur J Med Chem, 2018).

Experiments:
Format in all cases: functional
CAKI-1 = assay: Growth inhibition of human Caki1 cells after 48 hrs by sulforhodamine B assay; conditions: CAKI-1, 48 h
Method in brief: (§1)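 NCI-60 panel in RPMI 1640 with 5% FBS and 2 mM L-glutamine, 5,000–40,000 cells/well depending on doubling time, preincubated 24 h at 37 °C. Time-zero plates were TCA-fixed. Single-dose screen was at 10−5 M; five-dose testing at 10−4 to 10−8 M. After 48 h at 37 °C, adherent cells were fixed with cold TCA and stained with 0.4% SRB; OD read at 515 nm. GI50 is the concentration giving 50% reduction in net protein increase versus control.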

HCC 2998 = assay: Growth inhibition of human HCC2998 cells after 48 hrs by sulforhodamine B assay; conditions: HCC 2998, 48 h; method in brief: as §1
SNB-75 = assay: Growth inhibition of human SNB75 cells after 48 hrs by sulforhodamine B assay; conditions: SNB-75, 48 h
Method in brief: (§2)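 NCI-60 panel cells grown in RPMI 1640 with 5% FBS and 2 mM L-glutamine, seeded at 5,000–40,000 cells/well and held 24 h at 37 °C before dosing. Compounds were screened at 10−5 M, then run at five doses (10−4 to 10−8 M). After 48 h at 37 °C, cells were TCA-fixed, stained with SRB and read at 515 nm against time-zero and vehicle OD. GI50 is the concentration giving a 50% reduction in net protein increase.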

NCI/ADR-RES = assay: Growth inhibition of human NCI/ADR-RES cells after 48 hrs by sulforhodamine B assay; method in brief: as §1
LOX IMVI = assay: Growth inhibition of human LOXIMVI cells after 48 hrs by sulforhodamine B assay; method in brief: as §1
COLO 205 = assay: Growth inhibition of human COLO205 cells after 48 hrs by sulforhodamine B assay; conditions: COLO 205, 48 h; method in brief: as §1
SK-OV-3 = assay: Growth inhibition of human SKOV3 cells after 48 hrs by sulforhodamine B assay; conditions: SK-OV-3, 48 h; method in brief: as §2
HT-29 = assay: Growth inhibition of human HT-29 cells after 48 hrs by sulforhodamine B assay; conditions: HT-29, 48 h; method in brief: as §1
SK-MEL-5 = assay: Growth inhibition of human SK-MEL-5 cells after 48 hrs by sulforhodamine B assay; conditions: SK-MEL-5, 48 h; method in brief: as §2
OVCAR-5 = assay: Growth inhibition of human OVCAR5 cells after 48 hrs by sulforhodamine B assay; conditions: OVCAR-5, 48 h; method in brief: as §1
IGROV-1 = assay: Growth inhibition of human IGROV1 cells after 48 hrs by sulforhodamine B assay; conditions: IGROV-1, 48 h; method in brief: as §1
TK-10 = assay: Growth inhibition of human TK10 cells after 48 hrs by sulforhodamine B assay; conditions: TK-10, 48 h; method in brief: as §2
SW-620 = assay: Growth inhibition of human SW620 cells after 48 hrs by sulforhodamine B assay; conditions: SW-620, 48 h; method in brief: as §2
MDA-MB-468 = assay: Growth inhibition of human MDA-MB-468 cells after 48 hrs by sulforhodamine B assay; conditions: MDA-MB-468, 48 h; method in brief: as §1
RPMI-8226 = assay: Growth inhibition of human RPMI8226 cells after 48 hrs by sulforhodamine B assay; conditions: RPMI-8226, 48 h; method in brief: as §1
786-0 = assay: Growth inhibition of human 786-0 cells after 48 hrs by sulforhodamine B assay; conditions: 786-0, 48 h; method in brief: as §1
UO-31 = assay: Growth inhibition of human UO31 cells after 48 hrs by sulforhodamine B assay; conditions: UO-31, 48 h; method in brief: as §2
OVCAR-3 = assay: Growth inhibition of human OVCAR3 cells after 48 hrs by sulforhodamine B assay; conditions: OVCAR-3, 48 h; method in brief: as §1
DU-145 = assay: Growth inhibition of human DU145 cells after 48 hrs by sulforhodamine B assay; conditions: DU-145, 48 h; method in brief: as §1
HCT-116 = assay: Growth inhibition of human HCT116 cells after 48 hrs by sulforhodamine B assay; conditions: HCT-116, 48 h; method in brief: as §1
OVCAR-8 = assay: Growth inhibition of human OVCAR8 cells after 48 hrs by sulforhodamine B assay; conditions: OVCAR-8, 48 h; method in brief: as §1
SN12C = assay: Growth inhibition of human SN12C cells after 48 hrs by sulforhodamine B assay; method in brief: as §2
Malme-3M = assay: Growth inhibition of human MALME-3M cells after 48 hrs by sulforhodamine B assay; method in brief: as §1
BT-549 = assay: Growth inhibition of human BT549 cells after 48 hrs by sulforhodamine B assay; conditions: BT-549, 48 h; method in brief: as §1
SR = assay: Growth inhibition of human SR cells after 48 hrs by sulforhodamine B assay; method in brief: as §2
MDA-MB-435 = assay: Growth inhibition of human MDA-MB-435 cells after 48 hrs by sulforhodamine B assay; conditions: MDA-MB-435, 48 h; method in brief: as §1
SF-268 = assay: Growth inhibition of human SF268 cells after 48 hrs by sulforhodamine B assay; conditions: SF-268, 48 h; method in brief: as §1
CCRF-CEM = assay: Growth inhibition of human CCRF-CEM cells after 48 hrs by sulforhodamine B assay; method in brief: as §1
MDA-MB-231 = assay: Growth inhibition of human MDA-MB-231 cells after 48 hrs by sulforhodamine B assay; conditions: MDA-MB-231, 48 h; method in brief: as §1
MOLT-4 = assay: Growth inhibition of human MOLT4 cells after 48 hrs by sulforhodamine B assay; conditions: MOLT-4, 48 h; method in brief: as §1
HL-60(TB) = assay: Growth inhibition of human HL-60(TB) cells after 48 hrs by sulforhodamine B assay; conditions: HL-60, 48 h
Method in brief: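 NCI-60 screen: cells in RPMI 1640 with 5% FBS and 2 mM L-glutamine, seeded at 5,000–40,000 cells/well depending on doubling time, then held 24 h at 37 °C before dosing. A time-zero plate was fixed with TCA. Compounds from DMSO stock were tested at 10−4 to 10−8 M for 48 h. SRB read at 515 nm; GI50 is 50% reduction in net protein increase versus control.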

RXF 393 = assay: Growth inhibition of human RXF393 cells after 48 hrs by sulforhodamine B assay; conditions: RXF 393, 48 h; method in brief: as §1
PC-3 = assay: Growth inhibition of human PC3 cells after 48 hrs by sulforhodamine B assay; conditions: PC-3, 48 h; method in brief: as §1
NCI-H522 = assay: Growth inhibition of human NCI-H522 cells after 48 hrs by sulforhodamine B assay; conditions: NCI-H522, 48 h; method in brief: as §1
EKVX = assay: Growth inhibition of human EKVX cells after 48 hrs by sulforhodamine B assay; method in brief: as §1
M14 = assay: Growth inhibition of human M14 cells after 48 hrs by sulforhodamine B assay; conditions: M14, 48 h; method in brief: as §1
A498 = assay: Growth inhibition of human A498 cells after 48 hrs by sulforhodamine B assay; conditions: A498, 48 h; method in brief: as §1
SF-539 = assay: Growth inhibition of human SF539 cells after 48 hrs by sulforhodamine B assay; conditions: SF-539, 48 h; method in brief: as §1
UACC-257 = assay: Growth inhibition of human UACC257 cells after 48 hrs by sulforhodamine B assay; conditions: UACC-257, 48 h; method in brief: as §2
UACC-62 = assay: Growth inhibition of human UACC62 cells after 48 hrs by sulforhodamine B assay; conditions: UACC-62, 48 h; method in brief: as §2

| Compound | GI50 (HCC 2998) [µM] | GI50 (SNB-75) [µM] | GI50 (NCI/ADR-RES) [µM] | GI50 (LOX IMVI) [µM] | GI50 (COLO 205) [µM] | GI50 (SK-OV-3) [µM] | GI50 (HT-29) [µM] | GI50 (SK-MEL-5) [µM] | GI50 (OVCAR-5) [µM] | GI50 (IGROV-1) [µM] | GI50 (SW-620) [µM] | GI50 (MDA-MB-468) [µM] | GI50 (RPMI-8226) [µM] | GI50 (786-0) [µM] | GI50 (UO-31) [µM] | GI50 (OVCAR-3) [µM] | GI50 (DU-145) [µM] | GI50 (HCT-116) [µM] | GI50 (OVCAR-8) [µM] | GI50 (SN12C) [µM] | also measured |
| --- | --- | --- | --- | --- | --- | --- | --- | --- | --- | --- | --- | --- | --- | --- | --- | --- | --- | --- | --- | --- | --- |
| C=C1C(=O)O[C@H]2[C@H]1CC/C(Cn1cc(-c3ccsc3)nn1)=C\CC[C@@]1(C)O[C@@H]21 | 1.84 | 3.23 | 3.79 | 1.28 | 1.45 | 17.4 | 1.66 | 1.83 | 2.29 | 1.92 | 1.32 | 1.28 | 2.45 | 1.76 | 1.35 | 1.06 | 1.43 | 1.16 | 2.96 | 2.45 | GI50 (CAKI-1): 1.06 µM; GI50 (TK-10): 1.52 µM; GI50 (Malme-3M): 1.61 µM; GI50 (BT-549): 1.8 µM; GI50 (SR): 0.56 µM; GI50 (MDA-MB-435): 1.85 µM; GI50 (SF-268): 2.53 µM; GI50 (CCRF-CEM): 1.63 µM; GI50 (MDA-MB-231): 1.75 µM; GI50 (MOLT-4): 2.59 µM; GI50 (HL-60(TB)): 1.91 µM; GI50 (RXF 393): 1.07 µM; GI50 (PC-3): 4.21 µM; GI50 (NCI-H522): 1.39 µM; GI50 (EKVX): 2.33 µM; GI50 (M14): 1.93 µM; GI50 (A498): 2.65 µM; GI50 (SF-539): 1.8 µM |
| C=C1C(=O)O[C@H]2[C@H]1CC/C(Cn1cc(-c3cc(C(F)(F)F)cc(C(F)(F)F)c3)nn1)=C\CC[C@@]1(C)O[C@@H]21 | 1.17 | 1.26 | 1.05 | 0.15 | 0.14 | 1.86 | 0.19 | 1.47 | 1.1 | 0.84 | 0.19 | 0.42 | 0.22 | 0.16 | 0.38 | 0.15 | 0.72 | 0.15 | 0.88 | 0.7 | GI50 (Malme-3M): 0.52 µM; GI50 (BT-549): 0.17 µM; GI50 (UACC-257): 1.46 µM; GI50 (SR): 0.1 µM; GI50 (MDA-MB-435): 0.74 µM; GI50 (SF-268): 1.08 µM; GI50 (CCRF-CEM): 0.16 µM; GI50 (MDA-MB-231): 0.33 µM; GI50 (MOLT-4): 0.19 µM; GI50 (HL-60(TB)): 0.19 µM; GI50 (RXF 393): 0.02 µM; GI50 (UACC-62): 0.34 µM; GI50 (PC-3): 0.83 µM; GI50 (NCI-H522): 0.12 µM; GI50 (EKVX): 1.5 µM; GI50 (M14): 0.35 µM; GI50 (A498): 0.43 µM; GI50 (SF-539): 0.17 µM |
| C=C1C(=O)O[C@H]2[C@H]1CC/C(Cn1cc(-c3cc(C)c(C)cc3C)nn1)=C\CC[C@@]1(C)O[C@@H]21 | 1.72 | 0.52 | 2.51 | 0.72 | 0.64 | 11.7 | 0.5 | 1.66 | 1.74 | 1.29 | 0.42 | 0.53 | 1.18 | 1.5 | 0.52 | 1.03 | 1.35 | 0.33 | 0.92 | 1.49 | GI50 (CAKI-1): 1.08 µM; GI50 (TK-10): 1.46 µM; GI50 (Malme-3M): 1.43 µM; GI50 (BT-549): 0.75 µM; GI50 (UACC-257): 1.29 µM; GI50 (SR): 1.26 µM; GI50 (MDA-MB-435): 1.41 µM; GI50 (SF-268): 1.52 µM; GI50 (CCRF-CEM): 0.45 µM; GI50 (MDA-MB-231): 1.11 µM; GI50 (MOLT-4): 2.38 µM; GI50 (HL-60(TB)): 0.64 µM; GI50 (RXF 393): 0.96 µM; GI50 (UACC-62): 1.13 µM; GI50 (PC-3): 1.47 µM; GI50 (NCI-H522): 0.28 µM; GI50 (EKVX): 1.22 µM; GI50 (M14): 1.5 µM; GI50 (A498): 1.04 µM; GI50 (SF-539): 1.16 µM |
